Consider 11 compounds from ChEMBL document CHEMBL1156563, “Synthesis and antiproliferative evaluation of amide-containing flavone and isoflavone derivatives” (Bioorg Med Chem, 2008).

Common to all, as to type: functional
One test relates to NCI-H661. In words: Antiproliferative activity against human NCI-H661 cells after 72 hrs by MTT assay. To be noted: NCI-H661, 72 h. The method, boiled down:
(§1)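 Cells were exposed to a range of concentrations for 72 h. Compounds came from 20 mM stocks in 100% DMSO. Cells were then given MEM with 0.4 mg/mL MTT for 2 h, and formazan was read at 570 nm. GI50 was taken from percentage conversion relative to mock-treated controls and reported as mean SD of three independent experiments.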
Background: Formazan colour is commonly taken as a measure of viable cells.

The nature of test [1]: Antiproliferative activity against human NPC-TW01 cells after 72 hrs by MTT assay. The settings on record: NPC-TW01, 72 h. The method, boiled down: as §1
For another test, the system named is MT2. In words: Antiproliferative activity against human MT2 cells after 72 hrs by MTT assay. To be noted: MT2, 72 h. The method, boiled down: as §1

Broadly, the GI50 is the concentration giving 50% growth inhibition. Consider `O=C(COc1ccc2c(=O)cc(-c3ccccc3)oc2c1)Nc1ccc(F)cc1`, for which the values for the GI50 (in the test on NCI-H661; in test [1]; in the test on MT2) were 5.77 µM, more than 10 µM and 6.41 µM, respectively.

In the case of `O=C(COc1ccc2oc(-c3ccccc3)cc(=O)c2c1)Nc1ccccc1`, the GI50 in the test on NCI-H661 was determined as 5.6 µM; in test [1] it was 1.26 µM; with MT2, 1.43 µM.

For the compound `COc1ccc(NC(=O)COc2c(-c3ccccc3)oc3ccccc3c2=O)cc1`, the figures for the GI50 (with NCI-H661; in test [1]; in the test on MT2) were 6.74 µM, 5.48 µM and more than 10 µM, respectively.

Regarding `O=C(COc1c(-c2ccccc2)oc2ccccc2c1=O)Nc1ccccc1`, the GI50 is more than 10 µM with NCI-H661, more than 10 µM in test [1] and 6.72 µM in the test with MT2.

For the compound `O=C(COc1ccc2c(=O)cc(-c3ccccc3)oc2c1)Nc1ccc(-c2ccccc2)cc1`, the GI50 in the test on NCI-H661 is 1.28 µM; in test [1], 1.61 µM; in the test with MT2, 2.48 µM.

With `COc1ccc(NC(=O)COc2ccc3c(=O)cc(-c4ccccc4)oc3c2)cc1`, the GI50 in the test with NCI-H661 was found to be 5.5 µM; in test [1], 5.97 µM; with MT2 it was 6.7 µM.

On to `O=C(COc1ccc2c(=O)c(-c3ccccc3)coc2c1)Nc1ccc2ccccc2c1`, for which the GI50 with NCI-H661 was more than 10 µM; in test [1], 1.37 µM; with MT2 it was 7.68 µM.

Turning to `O=C(COc1ccc2c(=O)c(-c3ccccc3)coc2c1)Nc1ccc(-c2ccccc2)cc1`, the figures for the GI50 (in the test on NCI-H661; in test [1]; in the test with MT2) were more than 10 µM, 1.75 µM and more than 10 µM, respectively.

For `O=C(COc1c(-c2ccccc2)oc2ccccc2c1=O)Nc1ccc(F)cc1`, the results for the GI50 (with NCI-H661; in test [1]; in the test with MT2) were more than 10 µM, 9.5 µM and more than 10 µM, respectively.

`O=C(COc1ccc2c(=O)cc(-c3ccccc3)oc2c1)Nc1ccccc1`: the GI50 (in the test with NCI-H661; in test [1]; in the test with MT2) was more than 10 µM throughout.

Consider `O=C(COc1ccc2c(=O)c(-c3ccccc3)coc2c1)Nc1ccccc1`, for which the GI50 (in the test with NCI-H661; in test [1]; with MT2) was more than 10 µM each time.
